Source: PubChem (several laboratories)
Sampled rows, rich in hits. Any-hit rate of the full collection: about 6.7%.
CSC inhib = cancer stem cell inhibition; hit rate 1.1% among 300,000; AID 2717; cancer stem cell-like cells viability, luminescence; inhibition, % at 7.5 µM; in the data active = inhibition above about 75%; inconclusive = no clear call, values can overlap the other calls; tested in HMLE shEcad cells
PREPL inhibitor = inhibits the human prolyl oligopeptidase-like enzyme; Q4J6C6; recombinant PREPL, fluorescence polarization activity-based probe; hit rate 0.68% among 320,000; inhibition, % at 5.96 µM; in the data active = inhibition above about 43%
NR3A LBD binder = modulators (binders) of human NR3A ligand-binding domain. NR3A LBD differential scanning fluorimetry, Tm shift; 0% = protein alone, 100% = glycine-bound protein. Tm shift relative to glycine control, % at 25 µM. hit rate 2.5% among 340,000. AID 1259313;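 active = melting temperature shift of at least 10% of the positive control shift, at one fixed dose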
T cruzi repl = blocks replication of Trypanosoma cruzi | T. cruzi beta-gal in NIH3T3, luminescence, 90 h | inhibition, % (no concentration beside the values) | hit rate 1.4% among 300,000;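 active = mean inhibition across valid replicates above about 55%, limit read from the data; inconclusive = mean below that limit but half or more replicates reach it; inactive = mean below it, under half of replicates reach it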;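 note: signal also drops with host cell toxicity which is not excluded here; higher percent means less beta-gal luminescence so fewer parasites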
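System: Mouse NIH/3T3 fibroblasts infected with β-gal-expressing T. cruzi Tulahuen C4 | Quantity: NIH/3T3 cells, 5,000 per well | Reagent: 5000 reporter trypomastigotes per well | Dosing: Compound pinned at 50 nL/well, DMSO | Schedule: 3 h host attachment, then at least 90 h co-culture | Detection: GalScreen luminescence, 60 min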
Beta cell apopt = beta cell apoptosis inhibition. INS-1E cytokine-induced death, ATP luminescence, 48 h; percent of positive-control rescue, neutral wells zero. protection from apoptosis, % (concentration not given with the values). hit rate 0.8% among 300,000. AID 435005;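 active = Every replicate reaches about 75%, or at least half do and their mean reaches it too, limit read from the data; inconclusive = At least half of replicates reach the limit but their mean does not; inactive = Under half of replicates reach the limit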;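 note: higher means more ATP so stronger rescue from cytokine killing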
CHOP inhibitor = blocks CHOP induction under ER stress | CHO-K1 CHOP-promoter luciferase, tunicamycin-induced, 15-18 h | inhibition, % at 10 µM | hit rate 3.8% among 220,000;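 active = compounds that reduced the stress-induced luciferase reporter signal by more than about 70% of percent inhibition, limit read from the data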
A number is an active result; i = inactive; ? = inconclusive; nt = no result given.

SMILES	CSC inhib	PREPL inhibitor	NR3A LBD binder	T cruzi repl	Beta cell apopt	CHOP inhibitor
O=c1[nH]c(SCc2ccccc2Cl)nc2c1cnn2-c1ccccc1	i	i	i	i	i	95.8
COc1cc(/C=N/NC(=O)c2nnn(-c3nonc3N)c2C(C)C)ccc1O	i	i	30	i	i	nt
O=C(NCCc1c[nH]c2ccccc12)Nc1cccc2ccccc12	i	i	18	i	i	i
Cc1cc(C(=O)CN2C(=O)C(=O)N(Cc3ccccc3)C2=O)c(C)n1Cc1ccccc1	96.7	i	i	nt	i	nt
CC(C)CC1NC(=O)c2cc(Cl)ccc2-n2c1nc1ccc(F)cc1c2=O (stereo unspecified)	nt	i	nt	nt	i	nt
CC(C)(CO)NCc1cccc(OCc2ccc(Cl)cc2)c1	i	i	i	i	i	i
O=C(COc1ccc(/C=N/NC(=O)c2ccccc2Br)cc1)Nc1ccccc1	i	i	i	i	i	nt
Cc1c(C)c(C)c2[nH]c(-c3ccc4c(c3)OCO4)nc2c1C	nt	i	i	58	nt	nt
Cn1c(CNC(=O)CCNC(=O)c2ccccc2)cc(=O)n(C)c1=O	i	i	i	i	i	nt
CC1(C)CC(=O)C2=C(C1)NC(SCC(=O)Nc1ccccc1)=C(C#N)C21CCCCC1	i	i	12	i	i	i
CN1/C(=C\C(=O)COc2ccc3c(c2)OCO3)C(C)(C)c2ccccc21	112	i	i	56	i	85
COC(=O)c1ccc(COc2cccc(C)c2C)cc1	i	i	i	i	i	i
Cc1ccc(N2C(=O)c3ccccc3C2=O)cc1	i	i	i	i	i	i
O=C(O)c1ccc(/C=N/Nc2nnnn2-c2ccccc2)cc1	i	i	10	i	i	i
CCOC(=O)c1c(C2COc3ccccc3O2)csc1N (stereo unspecified)	i	i	i	i	i	84
COc1ccccc1N1CCN(C(=S)Nc2ccc3nc(N4CCOCC4)cc(C)c3c2)CC1	i	i	i	i	i	i
O=C(CSc1nc2ccccc2s1)NNC(=O)Nc1ccc(Cl)c(Cl)c1	i	i	25.5	i	i	i
CC1(C)CC[C@]2(C(=O)O[C@@H]3O[C@H](CO)[C@@H](O)[C@H](O)[C@H]3O)CC[C@]3(C)C(=CCC4[C@@]5(C)CC[C@H](O[C@@H]6O[C@H](C(=O)O)[C@@H](O[C@H]7OC[C@@H](O)[C@@H](O)[C@@H]7O)[C@H](O)[C@H]6O)C(C)(C)C5CC[C@]43C)[C@@H]2C1 (stereo partly specified)	i	i	i	nt	i	nt
CCOc1ccc(Nc2nc(N3CCCC3)nc(N3CCN(c4ccc(OC)cc4)CC3)n2)cc1	nt	i	i	61	i	i
Cc1ccn(-c2ccc(NC(=O)c3cccs3)cc2)n1	i	i	26	i	i	nt
O=C(/C(=C/O)N=Nc1ccc(Cl)cc1)c1ccncc1	77	i	i	i	i	i
CC(=O)NC(c1cccs1)c1cc(F)c2cccnc2c1O (stereo unspecified)	i	i	i	nt	91	nt
Cc1ccc(NC(=O)C(C)OC(=O)c2ccc(NC(=O)CC#N)cc2)cc1S(=O)(=O)N1CCOCC1 (stereo unspecified)	i	i	i	i	nt	nt
Cc1cc(/C=C2\SC(=Nc3ccccc3)NC2=O)c(C)n1-c1ccc(S(N)(=O)=O)cc1	i	i	i	i	i	92
CCCOCC(O)CCc1n[nH]c(=S)n1-c1ccccc1 (stereo unspecified)	i	i	i	i	nt	i
SMILES	CSC inhib	PREPL inhibitor	NR3A LBD binder	T cruzi repl	Beta cell apopt	CHOP inhibitor
CCN(CC)CCNC(=O)Cn1nc(-c2ccc(C)cc2)ccc1=O	i	i	i	i	i	86
CCOC(=O)c1cc(-c2cccc([N+](=O)[O-])c2)n[nH]1	i	i	33	i	i	i
CCN(C(=O)COC(=O)/C=C/c1ccco1)C1CCCCC1	i	i	i	nt	i	nt
Cc1cc(C)cc(N2CC(C(=O)OCC(=O)Nc3cc(C)on3)CC2=O)c1 (stereo unspecified)	i	i	i	i	i	nt
O=C(CN1C(=O)COc2ccc(Cl)cc21)Nc1ccccn1	i	i	i	i	i	nt
O=C(Cc1ccc(N2CCNC2=O)cc1)N1CCCC(Nc2cccc(F)c2)C1 (stereo unspecified)	i	i	i	i	i	nt
CCOc1ccc(S(=O)(=O)N2CCC(C(=O)N3CCN(C)CC3)CC2)cc1Cl	i	i	i	i	nt	nt
COc1ccc(C(=O)NC2CC2)cc1OC1CCN(Cc2cnn(C)c2C)CC1	i	nt	i	i	i	nt
Nc1ccn(CC(=O)NCCc2ccccn2)c(=O)n1	i	i	i	nt	i	nt
